Test results as given in ChEMBL document CHEMBL1147141, “Potent nonpeptide antagonists of the bradykinin B1 receptor: structure-activity relationship studies with novel diaminochroman carboxamides” (J Med Chem, 2007).

Key:
B1 bradykinin receptor [1] = target: T1, B1 bradykinin receptor (Homo sapiens, UniProt P46663); assay: Displacement of [3H]DAK from human bradykinin B1 receptor expressed in CHOD cells; assay type: cell-based
T1 sequence (P46663 whole entry): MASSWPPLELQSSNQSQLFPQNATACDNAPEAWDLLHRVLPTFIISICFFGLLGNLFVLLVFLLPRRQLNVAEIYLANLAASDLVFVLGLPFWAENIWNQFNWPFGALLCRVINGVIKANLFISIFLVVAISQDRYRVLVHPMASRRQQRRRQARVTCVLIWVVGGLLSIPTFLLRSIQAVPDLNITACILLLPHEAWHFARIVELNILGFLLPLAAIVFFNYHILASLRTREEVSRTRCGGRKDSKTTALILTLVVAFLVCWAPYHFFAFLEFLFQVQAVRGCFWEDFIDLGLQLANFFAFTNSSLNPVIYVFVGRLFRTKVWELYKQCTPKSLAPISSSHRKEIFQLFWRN

B1 bradykinin receptor [2] = target: T1, B1 bradykinin receptor; assay: Antagonist activity at human bradykinin B1 receptor expressed in CHOD cells assessed as effect on DAK-induced calcium flux; assay type: functional, cell-based
[3] = Oral bioavailability in Sprague-Dawley rat at 10 mg/kg, po; assay type: ADME, organism-based; details: in vivo
Method in brief: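 Male Sprague-Dawley rats (225-280 g), cannulated and fasted overnight, were dosed by oral gavage at 10 mg/kg in 1% Tween 80, 2% HPMC, prepared 24-48 h before dosing, n = 3. Jugular blood was sampled over 6 or 8 h. Plasma was analysed by LC-MS/MS and parameters derived noncompartmentally.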

[4] = Clearance in Sprague-Dawley rat at 1 mg/kg, iv; assay type: ADME, organism-based; design: dose 1 mg/kg, route intravenous; details: in vivo
Method in brief: (§1)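 Male Sprague-Dawley rats (225-280 g) with femoral and jugular vein cannulae were fasted overnight. They received an i.v. bolus of 1 mg/kg in 100% DMSO, prepared on the dosing day, n = 3. Blood was drawn via jugular cannula over 6 or 8 h into heparin. Plasma was acetonitrile-precipitated and measured by LC-MS/MS (positive MRM). Parameters were noncompartmental and reported with SEM.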

[5] = Volume of distribution at steady state in Sprague-Dawley rat at 1 mg/kg, iv; assay type: ADME, organism-based; design: dose 1 mg/kg, route intravenous; details: in vivo, read-out: Vss; method in brief: as §1
[6] = Metabolic stability in human liver microsomes; assay type: ADME, Microsome; details: read-out: Stability
[7] = Half life in Sprague-Dawley rat at 1 mg/kg, iv; assay type: ADME, organism-based; design: dose 1 mg/kg, route intravenous; details: in vivo; method in brief: as §1
B1 bradykinin receptor [8] = target: T2, B1 bradykinin receptor (Rattus norvegicus, UniProt P97583); assay: Antagonist activity at rat bradykinin B1 receptor; assay type: functional
T2 sequence (P97583 whole entry): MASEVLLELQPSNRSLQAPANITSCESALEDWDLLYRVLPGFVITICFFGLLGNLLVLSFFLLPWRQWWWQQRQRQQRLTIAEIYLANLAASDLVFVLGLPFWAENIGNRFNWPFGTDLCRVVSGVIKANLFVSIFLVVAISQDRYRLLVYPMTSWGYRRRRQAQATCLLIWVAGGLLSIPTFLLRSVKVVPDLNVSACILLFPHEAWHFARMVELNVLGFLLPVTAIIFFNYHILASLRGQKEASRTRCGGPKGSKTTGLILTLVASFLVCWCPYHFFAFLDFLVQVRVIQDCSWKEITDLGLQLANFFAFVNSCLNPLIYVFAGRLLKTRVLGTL

[9] = Metabolic stability in rat liver microsomes; assay type: ADME, Microsome; details: read-out: Stability
B1 bradykinin receptor [10] = target: T3, B1 bradykinin receptor (Oryctolagus cuniculus, UniProt P48748); assay: Antagonist activity at rabbit bradykinin B1 receptor; assay type: functional
T3 sequence (P48748 whole entry): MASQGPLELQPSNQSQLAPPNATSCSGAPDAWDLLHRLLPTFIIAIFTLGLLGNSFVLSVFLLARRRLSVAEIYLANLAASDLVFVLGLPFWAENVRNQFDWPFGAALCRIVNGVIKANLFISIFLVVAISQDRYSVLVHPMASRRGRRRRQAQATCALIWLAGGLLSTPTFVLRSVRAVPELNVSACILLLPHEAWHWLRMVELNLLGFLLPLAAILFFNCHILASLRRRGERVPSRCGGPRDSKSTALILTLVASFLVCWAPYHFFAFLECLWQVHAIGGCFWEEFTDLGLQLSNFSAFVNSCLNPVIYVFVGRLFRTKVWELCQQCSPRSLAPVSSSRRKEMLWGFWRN

CC(C)NCc1ccc2c(c1)OCC[C@H]2NC(=O)C[C@@H](NS(=O)(=O)c1ccc2ccccc2c1)c1ccccc1
Ki (B1 bradykinin receptor [1]): 8.3 nM (antagonist) | IC50 (B1 bradykinin receptor [2]): 45.9 nM (antagonist)

O=C(C[C@@H](NS(=O)(=O)c1cccc(C(F)(F)F)c1)c1ccc(F)cc1)N[C@@H]1CCOc2cc(CN3CCCC3)ccc21
bioavailability [3]: 41% | clearance [4]: 51.3 mL/min/kg | Vd [5]: 13.7 L/kg | microsomal CLint [6]: 355 µL/min/mg | Ki (B1 bradykinin receptor [1]): 5.5 nM (antagonist) | IC50 (B1 bradykinin receptor [2]): 19.7 nM (antagonist) | half-life [7]: 3.8 h | Ki (B1 bradykinin receptor [8]): 151 nM (antagonist) | microsomal CLint [9]: 158 µL/min/mg | IC50 (B1 bradykinin receptor [10]): 450 nM (antagonist)

CCNCc1ccc2c(c1)OCC[C@H]2NC(=O)C[C@@H](NS(=O)(=O)c1ccc2ccccc2c1)c1ccccc1
Ki (B1 bradykinin receptor [1]): 8.9 nM (antagonist) | IC50 (B1 bradykinin receptor [2]): 60.2 nM (antagonist)

CC(C)(C)NCc1ccc2c(c1)OCC[C@H]2NC(=O)C[C@@H](NS(=O)(=O)c1ccccc1C(F)(F)F)c1ccccc1
Ki (B1 bradykinin receptor [1]): 367 nM (antagonist) | IC50 (B1 bradykinin receptor [2]): 2000 nM (antagonist)

CC(C)CNCc1ccc2c(c1)OCC[C@H]2NC(=O)C[C@@H](NS(=O)(=O)c1cccc(C(F)(F)F)c1)c1ccc(F)cc1
Ki (B1 bradykinin receptor [1]): 5.9 nM (antagonist) | IC50 (B1 bradykinin receptor [2]): 14.8 nM (antagonist)

CC(C)(C)NCc1ccc2c(c1)OCC[C@H]2NC(=O)C[C@@H](NS(=O)(=O)c1ccc(F)c(Cl)c1)c1ccccc1
Ki (B1 bradykinin receptor [1]): 25.2 nM (antagonist) | IC50 (B1 bradykinin receptor [2]): 203 nM (antagonist)

CNCc1ccc2c(c1)OCC[C@H]2NC(=O)C[C@@H](NS(=O)(=O)c1ccc2ccccc2c1)c1ccccc1
Ki (B1 bradykinin receptor [1]): 138 nM (antagonist) | IC50 (B1 bradykinin receptor [2]): 212 nM (antagonist)

CC(C)(C)NCc1ccc2c(c1)OCC[C@H]2NC(=O)C[C@@H](NS(=O)(=O)c1ccc(C(C)(C)C)cc1)c1ccccc1
Ki (B1 bradykinin receptor [1]): 24.8 nM (antagonist) | IC50 (B1 bradykinin receptor [2]): 60.9 nM (antagonist)

CC(C)(C)NCc1ccc2c(c1)OCC[C@H]2NC(=O)C[C@@H](NS(=O)(=O)c1ccc(C(F)(F)F)cc1)c1ccccc1
Ki (B1 bradykinin receptor [1]): 77.6 nM (antagonist) | IC50 (B1 bradykinin receptor [2]): 330 nM (antagonist)

CN(C)Cc1ccc2c(c1)OCC[C@H]2NC(=O)C[C@@H](NS(=O)(=O)c1ccc2ccccc2c1)c1ccccc1
Ki (B1 bradykinin receptor [1]): 84.8 nM (antagonist) | IC50 (B1 bradykinin receptor [2]): 167 nM (antagonist)

COCCNCc1ccc2c(c1)OCC[C@H]2NC(=O)C[C@@H](NS(=O)(=O)c1cccc(C(F)(F)F)c1)c1ccc(F)cc1
bioavailability [3]: 49% | clearance [4]: 39.4 mL/min/kg | Vd [5]: 8.09 L/kg | microsomal CLint [6]: 310 µL/min/mg | Ki (B1 bradykinin receptor [1]): 14 nM (antagonist) | IC50 (B1 bradykinin receptor [2]): 17.4 nM (antagonist) | half-life [7]: 3.4 h | Ki (B1 bradykinin receptor [8]): 208 nM (antagonist) | microsomal CLint [9]: 265 µL/min/mg | IC50 (B1 bradykinin receptor [10]): 1680 nM (antagonist)

CC(C)(C)NCc1ccc2c(c1)OCC[C@H]2NC(=O)C[C@@H](NS(=O)(=O)c1ccc(Cl)cc1Cl)c1ccccc1
Ki (B1 bradykinin receptor [1]): 127 nM (antagonist) | IC50 (B1 bradykinin receptor [2]): 255 nM (antagonist)

Cc1c(Cl)cccc1S(=O)(=O)N[C@H](CC(=O)N[C@@H]1CCOc2cc(CNC(C)(C)C)ccc21)c1ccccc1
Ki (B1 bradykinin receptor [1]): 40.6 nM (antagonist) | IC50 (B1 bradykinin receptor [2]): 207 nM (antagonist)

CC(C)(C)NCc1ccc2c(c1)OCC[C@H]2NC(=O)C[C@@H](NS(=O)(=O)c1ccc(Cl)cc1)c1ccccc1
Ki (B1 bradykinin receptor [1]): 132 nM (antagonist) | IC50 (B1 bradykinin receptor [2]): 580 nM (antagonist)

CC(C)(C)NCc1ccc2c(c1)OCC[C@H]2NC(=O)C[C@@H](NS(=O)(=O)c1ccc(Cl)c(Cl)c1)c1ccc(F)cc1
Ki (B1 bradykinin receptor [1]): 5 nM (antagonist) | IC50 (B1 bradykinin receptor [2]): 9.6 nM (antagonist)

CC(C)(C)NCc1ccc2c(c1)OCC[C@H]2NC(=O)C[C@@H](NS(=O)(=O)c1ccc2ccccc2c1)c1ccccc1
Ki (B1 bradykinin receptor [1]): 5.4 nM (antagonist) | IC50 (B1 bradykinin receptor [2]): 17 nM (antagonist)

CC(C)(C)NCc1ccc2c(c1)OCC[C@H]2NC(=O)C[C@@H](NS(=O)(=O)c1cccc(Cl)c1)c1ccccc1
Ki (B1 bradykinin receptor [1]): 27.7 nM (antagonist) | IC50 (B1 bradykinin receptor [2]): 113 nM (antagonist)
